# FXIIa inh: human FXIIa protease inhibitors, primary screen, biochemical, 1536-well | Coagulation factor XII (Homo sapiens), P00748 | purified FXIIa, Boc-QGR-AMC fluorogenic substrate, 2 h | inhibition, % at 5 µM | actives 0.3% (n = 220,000); in the data active = inhibition above about 40%;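 also: 0% = enzyme with no compound and 100% = blank without enzyme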
# hK5 inh: human KLK5 protease inhibitors, primary screen, biochemical, 1536-well; AID 873, 2007; actives 0.59% (n = 210,000); recombinant hK5, fluorogenic AMC substrate cleavage; Kallikrein-5 (Homo sapiens), Q9Y337; inhibition, % at 5 µM;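 active = inhibition of 40% or more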;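 also: 0% = enzyme controls without compound and 100% = no-enzyme blanks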
# Target sequence (Q9Y337 67-293 limits assumed): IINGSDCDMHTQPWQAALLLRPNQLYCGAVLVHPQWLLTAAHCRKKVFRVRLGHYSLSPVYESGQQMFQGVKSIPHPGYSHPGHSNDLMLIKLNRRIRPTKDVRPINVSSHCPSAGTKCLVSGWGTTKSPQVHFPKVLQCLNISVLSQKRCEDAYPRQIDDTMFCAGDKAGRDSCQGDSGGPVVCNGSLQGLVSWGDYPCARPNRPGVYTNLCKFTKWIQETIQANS
# thrombin 1536: human alpha-thrombin inhibitors, primary screen, counter-screen for coagulation protease inhibitor project, biochemical, 1536-well, fluorogenic AMC substrate. AID 1046, 2008. inhibition, % at 5 µM. Prothrombin (Homo sapiens), P00734. actives 0.26% (n = 220,000). Boc-VPR-AMC fluorogenic substrate cleavage;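 active = inhibition at or above 40%; inactive = inhibition below 40%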;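 also: 0% = enzyme with no compound and 100% = wells without enzyme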
#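 System: human alpha-thrombin protein; Compound dosing: one concentration per compound, 5 µM, with 0.2% DMSO; Timing: reaction at room temperature; Technique: AMC fluorescence, 355/460 nm; Controls: enzyme without compound as high, wells lacking enzyme as low.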
# FXIa inh: human FXIa protease inhibitors, primary screen, biochemical, 1536-well; Coagulation factor XI (Homo sapiens), P03951; purified FXIa, Boc-Glu-Ala-Arg-AMC fluorogenic substrate; inhibition, % at 5 µM; actives 0.14% (n = 220,000);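 active = inhibition of at least 40%; inactive = inhibition below 40%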;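 also: fluorescence of freed AMC excited at 355 nm; 0% = enzyme without compound and 100% = no enzyme blank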
# Starred values were filed as active, the others as inactive; x = not tested or not shown. In the library only some 1% were active in any assay of this set; here they are far more common.
SMILES,FXIIa inh,hK5 inh,thrombin 1536,FXIa inh
COc1ccccc1-n1c2c(cc(C(=O)N3CCC(C)CC3)c1=O)C(=O)CC(C)(C)C2,37.9,52.3*,10.3,17.4
CCn1c(SCC(=O)NC(C)(C)C)nnc1-c1ccncc1,8.5,-4.2,6.7,-1.1
CSc1ccccc1NC(=O)CN(c1cccc(C)c1)S(C)(=O)=O,2.2,-23.7,-3.0,-3.6
O=C(Cn1nc(C(F)F)cc1C(F)F)NNC(=S)Nc1ccc([N+](=O)[O-])cc1,8.5,-7.7,-1.4,-2.0
COc1ccc(S(=O)(=O)NCc2c(-c3ccccc3)noc2C)c(OC)c1,29.2,30.8,10.3,58.8*
CC(C(=O)OCC(=O)Nc1ccc2c(c1)OCO2)N1C(=O)c2ccccc2C1=O (stereo not given),11.4,-17.6,-8.8,-1.9
Cc1cccc(NC(=O)NC(C)C(c2ccccc2)N2CCN(C)CC2)c1 (stereo not given),6.8,8.4,-9.1,0.8
O=C(NCCc1nc2ccccc2[nH]1)c1ccco1,14.5,52.0*,20.1,19.9
Cc1ccc(C(=O)NCCNc2ccc(Cl)cc2[N+](=O)[O-])o1,59.9*,7.0,-1.8,-1.3
N#Cc1c(NC(=O)CSc2nnnn2C2CCCC2)sc2c1CCCC2,-5.5,-15.1,-6.5,2.6
COc1cccc(C2SCC(=O)N2c2ccc(C)cc2)c1OC (stereo not given),13.0,-6.9,-0.1,22.0
O=C(CN(c1cccc(Cl)c1)S(=O)(=O)c1ccc(Cl)cc1)N1CCc2ccccc2C1,8.0,-2.0,2.0,3.9
O=C(Nc1ccccc1N1CCOCC1)c1ccc2nc[nH]c2c1,11.7,14.4,56.5*,5.4
Cc1cc(-c2n[nH]c(=S)n2/N=C/c2cc([N+](=O)[O-])ccc2Cl)n[nH]1,14.5,47.0*,33.0,8.0
COc1cc(/C=C/C(=O)OCC(=O)NCCN2C(=O)CSC2=O)ccc1OC(F)F,19.5,18.2,29.8,28.1
O=C1c2cccc3cccc(c23)C(=O)N1OS(=O)(=O)c1ccc(Cl)cc1,5.6,-24.5,-0.7,2.6
Cc1nnc(SCC(=O)Nc2ccc(Oc3ccccc3)cc2)n1N,9.4,-7.8,0.9,0.2
Cc1ccc(C(=O)C(NC(=O)c2ccco2)N2CCOCC2)cc1 (stereo not given),-2.3,43.6*,14.5,-1.7
Cc1csc(C(C)N(C)C(=O)CCc2nnc(CCc3ccccc3)o2)n1 (stereo not given),8.1,5.8,-6.4,-1.4
Cn1c(N)c(C(=O)COC(=O)C2CC(=O)N(Cc3ccccc3)C2)c(=O)n(C)c1=O (stereo not given),1.9,-3.4,-2.0,-0.8
C[C@H](NC(=O)c1nc[nH]c1C(=O)N1CCc2ccccc2C1)C(=O)OCc1ccccc1,5.0,1.9,-1.3,1.0
Cc1ccccc1-n1ncc2c(SCC(=O)N3c4ccccc4CC3C)ncnc21 (stereo not given),26.0,31.7,40.7*,19.6
COc1ccc(N(CC(=O)Nc2ccccc2SC)S(C)(=O)=O)cc1OC,44.5*,-14.9,0.2,11.6
COc1cc(C(N)=O)cc(Cl)c1OC,46.6*,33.8,2.2,20.0
Cc1nnc(SCC(=O)c2ccc(Cl)cc2)s1,11.1,-1.3,14.6,1.6
SMILES,FXIIa inh,hK5 inh,thrombin 1536,FXIa inh
Cc1ccc(C)c(S(=O)(=O)N2CCCOC2CNC(=O)C(=O)NCc2cccnc2)c1 (stereo not given),34.1,42.8*,12.6,-7.7
COc1ccc(-c2cc(C(=O)Nc3c(C)nn(Cc4ccccc4)c3C)no2)cc1,11.8,-3.6,1.9,-0.2
COc1cccc(Nc2ccc(Nc3cccc(OC)c3)nn2)c1,6.6,53.2*,15.1,9.3
CC1=C(C(=O)N2CCCCC2)C(c2cccs2)C2=C(CCCC2=O)N1 (stereo not given),-6.0,138.1*,1.9,-4.5
Cn1c(N)c(C(=O)c2cc(-c3ccncc3)nc3ccccc23)c(=O)n(C)c1=O,4.2,-0.1,-4.0,-2.6
Cc1cc(C)c(S(=O)(=O)c2ccccc2)c(OC(=O)c2ccc(Cl)cc2Cl)n1,7.7,0.6,2.2,0.1
Cc1cc2oc(C(=O)Nc3ccc(S(N)(=O)=O)cc3)c(C)c2cc1Cl,11.3,3.6,11.9,0.4
O=C(NC(C(=O)c1ccccc1)N1CCCCCC1)c1ccco1 (stereo not given),11.1,-5.4,-13.3,3.3
CCOC(=O)Cn1c(=NC(=O)CC)sc2c(C)cc(C)cc21,6.5,2.5,-11.7,2.7
Cc1c(NS(=O)(=O)c2ccc(Cl)c(C(=O)OCC(=O)NCc3ccco3)c2)c(=O)n(-c2ccccc2)n1C,17.4,24.1,45.8*,18.5
